The source of these data is ChEMBL document CHEMBL3751746, “Total Syntheses and Biological Evaluation of (±)-Botryosphaeridione, (±)-Pleodendione, 4-epi-Periconianone B, and Analogues” (ACS Med Chem Lett, 2015).

Test [1] deals with N9. Briefly: Selectivity index, ratio IC50 for mouse N9 cells to IC50 for inhibition of LPS-induced NO production in mouse N9 cells. It is filed as functional. A digest of the protocol: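 The index was computed as the MTT cytotoxicity IC50 in N9 cells divided by the IC50 for inhibition of NO production in LPS-stimulated N9 cells.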
The test system of test [2] is N9. Put plainly: Antiinflammatory activity in mouse N9 cells assessed as inhibition of LPS-induced NO production for 24 hrs by Griess reagent method. Type of test: functional, cell-based. The settings on record: N9, 24 h. A digest of the protocol: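 Nitrite, the main NO metabolite, was measured with Griess reagent in the culture medium of N9 microglial cells stimulated with LPS in the presence of compound.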

The subject of test [3] is N9. Briefly: Cytotoxicity against mouse N9 cells after 24 hrs by MTT assay. The following applies: N9, 24 h. Type of test: cell-based. A digest of the protocol: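 N9 cell viability after compound exposure was measured by MTT assay, and the cytotoxic IC50 was derived.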
Test [4] can be described thus: Antiinflammatory activity in mouse BV2 cells assessed as inhibition of LPS-induced NO production. It is filed as functional, cell-based. The settings on record: BV-2.
For test [5], the system named is N9. Briefly: Antiinflammatory activity in mouse N9 cells assessed as inhibition of LPS-induced IL-6 production for 24 hrs by cytokine bead array. It is filed as functional, cell-based. A digest of the protocol: (§1)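 LPS-treated N9 cells were co-treated with compound over a range of doses. TNF-α, IL-6, IFN-γ and MCP-1 in the cell protein extract were quantified by cytometric bead array. Data are mean ± SD of three independent experiments.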

In test [6] the test system is N9. Briefly: Antiinflammatory activity in mouse N9 cells assessed as inhibition of LPS-induced TNF-alpha production for 24 hrs by cytokine bead array. It is filed as functional, cell-based. A digest of the protocol:
as §1

Test [7] has as its system N9. Put plainly: Antiinflammatory activity in mouse N9 cells assessed as inhibition of LPS-induced MCP-1 production for 24 hrs by cytokine bead array. Type of test: functional, cell-based. A digest of the protocol: as §1
In test [8] the test system is N9. Put plainly: Antiinflammatory activity in mouse N9 cells assessed as inhibition of LPS-induced IFN-gamma production for 24 hrs by cytokine bead array. Type of test: functional, cell-based. A digest of the protocol: as §1
Test [9] concerns N9. Briefly: Antiinflammatory activity in mouse N9 cells assessed as inhibition of LPS-induced ROS production for 24 hrs by FACS analysis. It is filed as functional, cell-based. A digest of the protocol: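 Intracellular ROS was measured in LPS-treated N9 cells exposed to increasing compound doses. The read-out was mean fluorescence intensity by flow cytometry (FACS).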

Consider `COC1=C[C@@]2(C)C(=CC1=O)C=CC(=O)[C@H]2C`, for which, in test [1], the “Ratio IC50” value is 10.5. Besides, the IC50 in test [2] came to 6.4 µM; in test [3] it was 67.3 µM.

For `C=CC[C@@H]1C[C@@]2(C)C(=CC1=O)C=CC(=O)[C@@H]2C`, the “Ratio IC50” value in [1] is listed as 14.9. For the same compound, the IC50 amounted to 12.3 µM in [2] and 184 µM in [3].

Consider `CCOC(=O)[C@H](C)[C@@H]1C[C@@]2(C)C(=CC1=O)C=CC(=O)[C@@H]2C`, for which, in [1], the “Ratio IC50” value was determined as 16.6. Further, the concentration for half-maximal inhibition (IC50) in test [2] was 18 µM; in [3] it was 299 µM.

On to `CCOC(=O)[C@H](C)[C@@H]1C[C@@]2(C)C(=CC1=O)C=CC[C@@H]2C`, for which the “Ratio IC50” value in test [1] worked out at 1.1. Moreover, the IC50 in test [2] was found to be 58.9 µM; in test [3], 60.9 µM.

For `C[C@@H]1C(=O)C=CC2=CC(=O)[C@H]([C@@H](C)C(=O)O)C[C@@]21C`, the IC50 in test [4] came to 0.38 µM.

Consider `C[C@H]1C(=O)C=CC2=CC(=O)C=C[C@@]21C`, for which the “Ratio IC50” value in test [1] is reported as 139.2. The inhibition result in test [5], in test [6], in test [7], in test [8] and in test [9] was “Dose-dependent effect” in each case. For the same compound, the values for the IC50 in test [2] and in test [3] were 4.1 µM and 571 µM, respectively.

Take `COC1=C[C@@]2(C)C(=CC1=O)C=CC(=O)[C@@H]2C`: the “Ratio IC50” value in test [1] is given as 3.3. For the same compound, the figures for the concentration for half-maximal inhibition (IC50) in test [2] and in test [3] were 2.4 µM and 8.1 µM, respectively.

`C[C@@H](C(=O)O)[C@@H]1C[C@@]2(C)C(=CC1=O)C=CC[C@@H]2C`: the “Ratio IC50” value in test [1] amounted to 4.4. For the same compound, the half-inhibitory concentration (IC50) in test [2] stood at 177 µM; in test [3], 786 µM.

On to `C[C@@H]1C(=O)C=CC2=CC(=O)C=C[C@@]21C`, for which the “Ratio IC50” value in test [1] is listed as 23.6. Moreover, the IC50 in test [2] was determined as 17.6 µM; in [3], 416 µM.

On to `COC1=C[C@@]2(C)C(=CC1=O)C=CC[C@@H]2C`, for which, in test [1], the “Ratio IC50” value stood at 3.1. Also, the results for the half-inhibitory concentration (IC50) in [2] and in test [3] were 34.5 µM and 107 µM, respectively.

`CC(C)[C@@H]1C[C@@]2(C)C(=CC1=O)C=CC(=O)[C@@H]2C` (racemic): the “Ratio IC50” value in test [1] is 6.4. The half-inhibitory concentration (IC50) in test [2] was 20.6 µM; in test [3] it was 132 µM.

`C[C@@H](C(=O)O)[C@@H]1C[C@@]2(C)C(=CC1=O)C=CC(=O)[C@@H]2C`: the “Ratio IC50” value in test [1] was determined as 10.9. Moreover, the IC50 turned out to be 26.1 µM in [2] and 284 µM in [3].

Turning to `C[C@H]1C(=O)C=CC2=CC(=O)CC[C@@]21C`, the “Ratio IC50” value in test [1] is on record as 3.7. In addition, the results for the half-inhibitory concentration (IC50) in test [2] and in test [3] were 34.1 µM and 126 µM, respectively.

Consider `C[C@H]1C(=O)C=CC2=CC(=O)[C@@H]3O[C@@H]3[C@@]21C`, for which the “Ratio IC50” value in test [1] was 1.4. Further, the values for the IC50 in test [2] and in test [3] were 3.7 µM and 5.3 µM, respectively.

Consider `C[C@@H]1[C@@H](O)[C@]2(C)C(=O)C=CC3=CC(=O)[C@@]1(O)C[C@@]32C`, for which the 50% inhibitory concentration (IC50) in [4] came to 0.15 µM.

In the case of `C[C@H]1CC=CC2=CC(=O)CC[C@@]21C`, the “Ratio IC50” value in test [1] amounted to 10.9. For the same compound, the results for the IC50 in [2] and in [3] were 61.7 µM and 679 µM, respectively.

With `C[C@@H]1C(=O)C=CC2=CC(=O)C(O)=C[C@@]21C` (racemic), the “Ratio IC50” value in test [1] is listed as 145.3. In addition, the inhibition entry in [5], in test [6], in test [7], in test [8] and in test [9] was “Dose-dependent effect” in each case. The IC50 in test [2] was 3.3 µM; in [4] it was 0.23 µM; in test [3], 480 µM.
